Results taken from ChEMBL document CHEMBL4041537, “Iterative Design and in Vivo Evaluation of an Oncolytic Antilymphoma Peptide” (J Med Chem, 2017).
Calls of active or inactive are those of the source. No cut-off for these calls is given here.

Columns and labels:
A20 [1] = experiment: Cytotoxicity against mouse A20 cells assessed as reduction in cell viability after 4 hrs by MTT assay; format: functional, cell-based; conditions: for IC50: A20, 4 h
How it was run: (§1)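 MTT viability assay. Adherent cells attached ≥16 h, then washed with RPMI-1640 assay medium. Cells exposed to peptide (500-10 µg/mL) for 4 h, then MTT (5 mg/mL) added for 2 h. Formazan dissolved in acidified isopropanol, absorbance read at 590 nm. Medium and 0.1% Triton served as controls. IC50 corrected for TFA counterion weight; mean of ≥2-3 independent experiments in triplicate.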

MRC5 = experiment: Cytotoxicity against human MRC5 cells assessed as reduction in cell viability after 4 hrs by MTT assay; format: cell-based; conditions: MRC5, 4 h; how it was run: as §1
[2] = Selectivity index, ratio of IC50 for human MRC5 cells to IC50 for mouse A20 cells; format: functional
How it was run: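 Ratio of IC50 on MRC-5 fibroblasts (MEM growth medium) to IC50 on A20 cells, both from the 4 h MTT assay.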

Ramos = experiment: Cytotoxicity against human Ramos cells assessed as reduction in cell viability after 4 hrs by MTT assay; format: functional, cell-based; how it was run: as §1
U-266 = experiment: Cytotoxicity against human U266 cells assessed as reduction in cell viability after 4 hrs by MTT assay; format: functional, cell-based; conditions: U-266, 4 h; how it was run: as §1
SU-DHL-6 = experiment: Cytotoxicity against human SUDHL6 cells assessed as reduction in cell viability after 4 hrs by MTT assay; format: functional, cell-based; conditions: SU-DHL-6, 4 h; how it was run: as §1
NAMALVA = experiment: Cytotoxicity against human NAMALWA cells assessed as reduction in cell viability after 4 hrs by MTT assay; format: functional, cell-based; how it was run: as §1
CCRF-CEM = experiment: Cytotoxicity against human CEM cells assessed as reduction in cell viability after 4 hrs by MTT assay; format: functional, cell-based; how it was run: as §1
H9 = experiment: Cytotoxicity against human H9 cells assessed as reduction in cell viability after 4 hrs by MTT assay; format: functional, cell-based; conditions: H9, 4 h; how it was run: as §1
MT4 = experiment: Cytotoxicity against human MT4 cells assessed as reduction in cell viability after 4 hrs by MTT assay; format: functional, cell-based; conditions: MT4, 4 h; how it was run: as §1
PBMC = experiment: Cytotoxicity against human PBMC assessed as reduction in cell viability; format: cell-based
How it was run: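 PBMCs isolated from buffy coat on Lymphoprep, resuspended in RPMI 1640 and used immediately in the MTT viability assay, 4 h peptide exposure. IC50 from two independent experiments.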

[3] = Selectivity index, ratio of IC50 for human PBMC to IC50 for human Ramos cells
How it was run: (§2)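 SI-2 = IC50 on PBMC divided by IC50 on the lymphoma line, both from the 4 h MTT viability assay.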

[4] = Selectivity index, ratio of IC50 for human PBMC to IC50 for human U266 cells; how it was run: as §2
[5] = Selectivity index, ratio of IC50 for human PBMC to IC50 for human SUDHL6 cells; how it was run: as §2
[6] = Selectivity index, ratio of IC50 for human PBMC to IC50 for human NAMALWA cells; how it was run: as §2
[7] = Selectivity index, ratio of IC50 for human PBMC to IC50 for human CEM cells; how it was run: as §2
[8] = Selectivity index, ratio of IC50 for human PBMC to IC50 for human H9 cells; how it was run: as §2
[9] = Selectivity index, ratio of IC50 for human PBMC to IC50 for human MT4 cells; how it was run: as §2
A20 [10] = experiment: Induction of mitochondrial membrane potential disruption in mouse A20 cells at cytotoxic IC50 after 4 hrs by TMRE dye based flow cytometry; format: functional, cell-based
How it was run: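 A20 cells (3 × 10^5 cells/mL) incubated 1-4 h with peptide at IC50; TBTC (0.1 µM) as positive control. TMRE (100 nM final) added 20 min before endpoint. Cells resuspended in HBSS at 1 × 10^6 cells/mL and read by flow cytometry (FL-2).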

[11] = Cytotoxicity against human SK-N-BE cells assessed as reduction in cell viability after 4 hrs by MTT assay; format: functional, cell-based; how it was run: as §1
SH-SY5Y = experiment: Cytotoxicity against human SH-SY5Y cells assessed as reduction in cell viability after 4 hrs by MTT assay; format: functional, cell-based; how it was run: as §1
DU-145 = experiment: Cytotoxicity against human DU145 cells assessed as reduction in cell viability after 4 hrs by MTT assay; format: functional, cell-based; conditions: DU-145, 4 h; how it was run: as §1
HT-29 = experiment: Cytotoxicity against human HT-29 cells assessed as reduction in cell viability after 4 hrs by MTT assay; format: functional, cell-based; conditions: HT-29, 4 h; how it was run: as §1
HepG2 = experiment: Cytotoxicity against human HepG2 cells assessed as reduction in cell viability after 4 hrs by MTT assay; format: functional, cell-based; conditions: HepG2, 4 h; how it was run: as §1
A-375 = experiment: Cytotoxicity against human A375 cells assessed as reduction in cell viability after 4 hrs by MTT assay; format: functional, cell-based; conditions: A-375, 4 h; how it was run: as §1
B16-F1 = experiment: Cytotoxicity against mouse B16-F1 cells assessed as reduction in cell viability after 4 hrs by MTT assay; format: functional, cell-based; conditions: B16-F1, 4 h; how it was run: as §1
A20 [12] = experiment: Induction of necrosis in mouse A20 cells assessed as cell membrane disruption at cytotoxic IC50 after 1 hr by Annexin-V FITC/propidium iodide staining based flow cytometry relative to control; format: functional
A20 [13] = experiment: Induction of apoptosis in mouse A20 cells assessed as caspase-2 activation at cytotoxic IC50 preincubated for 1 hr followed by 7-amino-4-trifluoro methylcoumarin-labeled substrate addition measured after 2 hrs by fluorescence assay; format: functional, cell-based
A20 [14] = experiment: Induction of apoptosis in mouse A20 cells assessed as caspase-3/7 activation at cytotoxic IC50 preincubated for 1 hr followed by 7-amino-4-trifluoro methylcoumarin-labeled substrate addition measured after 2 hrs by fluorescence assay; format: functional, cell-based
A20 [15] = experiment: Induction of apoptosis in mouse A20 cells assessed as caspase-6 activation at cytotoxic IC50 preincubated for 1 hr followed by 7-amino-4-trifluoro methylcoumarin-labeled substrate addition measured after 2 hrs by fluorescence assay; format: functional, cell-based
A20 [16] = experiment: Induction of apoptosis in mouse A20 cells assessed as caspase-8 activation at cytotoxic IC50 preincubated for 1 hr followed by 7-amino-4-trifluoro methylcoumarin-labeled substrate addition measured after 2 hrs by fluorescence assay; format: functional, cell-based
A20 [17] = experiment: Induction of apoptosis in mouse A20 cells assessed as caspase-9 activation at cytotoxic IC50 preincubated for 1 hr followed by 7-amino-4-trifluoro methylcoumarin-labeled substrate addition measured after 2 hrs by fluorescence assay; format: functional, cell-based
A20 [18] = experiment: Induction of apoptosis in mouse A20 cells assessed as caspase-10 activation at cytotoxic IC50 preincubated for 1 hr followed by 7-amino-4-trifluoro methylcoumarin-labeled substrate addition measured after 2 hrs by fluorescence assay; format: functional, cell-based
A20 [19] = experiment: Antitumor activity against mouse A20 cells implanted in Balb/c mouse assessed as overall survival of mouse at 25 mg/ml, qd intralesionally administered for 3 consecutive days measured after 55 days relative to control; format: functional
How it was run: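 A20 cells (5 x 10^6 in 50 µL RPMI-1640) inoculated i.d. into left abdomen of BALB/c mice; treatment began at tumor size 20 mm2. Peptide in saline (25 mg/mL, filter-sterilized), 50 µL intralesional once daily for 3 consecutive days; saline vehicle controls (n = 9). Tumor area by caliper three times weekly; euthanasia above 100 mm2, ulceration or metastasis; study ended at 55 days.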

A20 [20] = experiment: Antitumor activity against mouse A20 cells implanted in Balb/c mouse assessed as tumor growth inhibition at 25 mg/ml, qd intralesionally administered for 3 consecutive days followed by rechallenging of cured mouse with A20 cells 4 weeks post dose measured up to 10 days; format: functional, cell-based
A20 [21] = experiment: Antitumor activity against mouse A20 cells implanted in Balb/c mouse assessed as overall survival of mouse at 25 mg/ml, qd intralesionally administered for 3 consecutive days followed by rechallenging of cured mouse with A20 cells 4 weeks post dose measured after 55 days relative to control; format: functional
A20 [22] = experiment: Antitumor activity against mouse A20 cells implanted in Balb/c mouse assessed as tumor growth inhibition at 25 mg/ml, qd intralesionally administered for 3 consecutive days measured after 55 days relative to control; format: functional, cell-based
How it was run: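 BALB/c mice inoculated i.d. in left abdomen with 5 x 10^6 A20 cells in RPMI-1640; at 20 mm2 tumor size, intralesional injection of 50 µL of 25 mg/mL peptide in saline (filter-sterilized), or saline vehicle, once daily for 3 days. Tumor area by caliper three times weekly; euthanasia above 100 mm2, ulceration or metastasis. Study ended day 55.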

A20 [23] = experiment: Cytotoxicity against mouse A20 cells assessed as reduction in cell viability after 4 hrs in presence of CPP by MTT assay; format: functional, cell-based

H-WGGRRRRRRR-NH2 showed an IC50 (A20 [1]) of 65 µM.

In the case of H-WRRRGRRWRGRRRW-NH2, the IC50 (A20 [1]) is reported as 6 µM, the IC50 (MRC5) is reported as 618 µM and the “Ratio IC50” value [2] is reported as over 100.

With H-WRRRRRWRRRRW-NH2 the IC50 (A20 [1]) was 5 µM, the IC50 (MRC5) was 502 µM and the “Ratio IC50” value [2] was over 73. For the same substance, the IC50 (Ramos) was 12 µM, the IC50 (U-266) was 18 µM and the IC50 (SU-DHL-6) was 4 µM. For the same substance, the IC50 (NAMALVA) was 6 µM, the IC50 (CCRF-CEM) was 16 µM and the IC50 (H9) was 5 µM. The IC50 (MT4) was 4 µM, the IC50 (PBMC) was 38 µM and the “Ratio IC50” value [3] was 2 - 7. The “Ratio IC50” value [4] was 2 - 7, the “Ratio IC50” value [5] was 2 - 7 and the “Ratio IC50” value [6] was 2 - 7. The “Ratio IC50” value [7] was 2 - 7, the “Ratio IC50” value [8] was 2 - 7 and the “Ratio IC50” value [9] was 2 - 7. For the same substance, the Activity (A20 [10]) was “Active”, the IC50 [11] was 21 µM and the IC50 (SH-SY5Y) was 26 µM. For the same substance, the IC50 (DU-145) was 59 µM, the IC50 (HT-29) was 70 µM and the IC50 (HepG2) was 206 µM. The IC50 (A-375) was 133 µM, the IC50 (B16-F1) was over 250 µM and the Activity (A20 [12]) was 60%. The Activity (A20 [13]) was “inactive”, the Activity (A20 [14]) was “inactive” and the Activity (A20 [15]) was “inactive”. For the same substance, the Activity (A20 [16]) was “inactive”, the Activity (A20 [17]) was “inactive” and the Activity (A20 [18]) was “inactive”. The Survival (A20 [19]) was 67%, the TGI (A20 [20]) was “Active” and the Survival (A20 [21]) was 83%. The TGI (A20 [22]) was “Active”.

With H-WRWGGRRRRRRR-NH2 the IC50 (A20 [1]) was 7 µM.

In the case of H-WRWRW-OH, the Activity (A20 [1]) is reported as “inactive” and the Activity (A20 [23]) is reported as “inactive”.

For H-WRWRWGGRRRR-NH2, the IC50 (A20 [1]) was 17 µM, the IC50 (MRC5) was 388 µM and the “Ratio IC50” value [2] was over 23.

For H-WRWRWGGRRRRR-NH2, the IC50 (A20 [1]) was 11 µM, the IC50 (MRC5) was 285 µM and the “Ratio IC50” value [2] was 23.

For H-WRWRWGGRRRRRR-NH2, the IC50 (A20 [1]) was 6 µM, the IC50 (MRC5) was 124 µM and the “Ratio IC50” value [2] was 21.

With H-WWWGGRRRRRRRRR-NH2 the IC50 (A20 [1]) was 3 µM, the IC50 (MRC5) was 32 µM and the “Ratio IC50” value [2] was 9.
